PubChem BioAssay AID588578 (Sanford-Burnham Center for Chemical Genomics, 2011)
Activity calls are given as the source filed them.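 Rule for the calls: active = IC50 at or below 20 µM; inactive = the rest.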

molecular target: Bcl-2-like protein 1 (Homo sapiens) (UniProt Q07817); experiment: displacement of Bim BH3 peptide from Bcl-XL – biochemical, fluorescence polarization, GST-Bcl-XL, FITC-Bim, selectivity assay for Bcl-B inhibitor project, SAR follow-up (AID 588578)
In short: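 Assay system: Purified GST-Bcl-XL lacking C-terminal transmembrane region, E. coli-expressed | Reagent: FITC-Bim probe peptide | Dosing: Ten doses, twofold serial dilution | Timing: 20 min 4 °C preincubation, 10 min RT tracer binding | Read-out basis: IC50 from sigmoidal non-linear dose-response fit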

Sequence of Bcl-2-like protein 1 (Homo sapiens) (Q07817 whole entry, looked up): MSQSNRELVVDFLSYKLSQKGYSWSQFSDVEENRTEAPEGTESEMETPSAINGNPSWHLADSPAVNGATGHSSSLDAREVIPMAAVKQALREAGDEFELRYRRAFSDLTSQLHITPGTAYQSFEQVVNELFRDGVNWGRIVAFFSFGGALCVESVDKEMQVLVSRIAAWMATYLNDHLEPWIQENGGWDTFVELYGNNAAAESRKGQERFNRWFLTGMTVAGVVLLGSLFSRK

Question: For O=c1c2cnc3nc(-c4ccccc4)nn3c2ccn1CCc1cnc[nH]1, which IC50 is on record?
Answer: > 20 µM (inactive)

Question: O=c1c2c(n3nnnc3n1Cc1ccc(F)cc1)-c1ccccc1CC21CCCC1 was tested. Which IC50 did it give?
Answer: > 20 µM (inactive)

Question: How did the IC50 turn out when O=c1c2c(n3cnnc3n1Cc1ccccc1)-c1ccccc1CC21CCCC1 was run?
Answer: > 20 µM (inactive)

Question: For O=c1c2c(n3cnnc3n1Cc1ccc(Cl)cc1)-c1ccccc1CC21CCCC1, which IC50 is on record?
Answer: > 20 µM (inactive)

Question: How did the IC50 turn out when Cn1c(NCCO)nc2c(c1=O)C1(CCCCC1)Cc1ccccc1-2 was run?
Answer: > 20 µM (inactive)

Question: For Cc1ccc2c(c1)-c1c(c(=O)n(Cc3ccc(F)cc3)c3nncn13)C1(CCCCC1)C2, which IC50 is on record?
Answer: > 20 µM (inactive)

Question: With COc1ccc2c(c1)-c1c(c(=O)n(Cc3ccc(F)cc3)c3nncn13)C(C)(C)C2 as the compound, how does the IC50 read?
Answer: > 20 µM (inactive)

Question: For C=C(C)Cn1c(=O)c2c(n3nnnc13)-c1ccccc1CC21CCCC1, which IC50 is on record?
Answer: > 20 µM (inactive)

Question: c1ccc(OCc2nc3c4c(ncn3n2)-c2ccccc2CC42CCCC2)cc1 was tested. Which IC50 did it give?
Answer: > 20 µM (inactive)

Question: CC1(C)Cc2ccccc2-c2nc3nn[nH]n3c(=O)c21 was tested. Which IC50 did it give?
Answer: > 20 µM (inactive)

Question: Which IC50 does the source give for COc1ccc(Cn2c(=O)c3c(n4nnnc24)-c2ccccc2CC32CCCC2)cc1 here?
Answer: > 20 µM (inactive)

Question: Which IC50 does the source give for O=c1c2c(n3nnnc3n1Cc1ccccc1)-c1cc(F)ccc1CC21CCCCC1 here?
Answer: > 20 µM (inactive)

Question: With O=c1c2ccccc2nc2n1C1(CCCC1)Cc1ccccc1-2 as the compound, how does the IC50 read?
Answer: > 20 µM (inactive)

Question: For O=c1c2c(nc3n1CCS3)-c1ccccc1CC21CCCCC1, which IC50 is on record?
Answer: > 20 µM (inactive)

Question: With O=c1c2ccccc2nc2n1C1(CCCCC1)Cc1ccccc1-2 as the compound, how does the IC50 read?
Answer: > 20 µM (inactive)

Question: Cc1ccc2c(c1)-c1c(c(=O)n(Cc3ccc(Cl)cc3)c3nnnn13)C1(CCCCC1)C2 was tested. Which IC50 did it give?
Answer: > 20 µM (inactive)

Question: With Cc1ccc2c(c1)-c1c(c(=O)n(Cc3ccc(F)cc3)c3nnnn13)C1(CCCCC1)C2 as the compound, how does the IC50 read?
Answer: > 20 µM (inactive)

Question: With O=c1[nH]c(NCCCO)nc2c1C1(CCCCC1)Cc1ccccc1-2 as the compound, how does the IC50 read?
Answer: > 20 µM (inactive)

Question: COc1ccc(Cn2c(=O)c3c(n4nnnc24)-c2cc(C)ccc2CC3(C)C)cc1 was tested. Which IC50 did it give?
Answer: > 20 µM (inactive)

Question: Which IC50 does the source give for CC1(C)Cc2ccccc2-c2c1c(=O)n(Cc1ccccc1)c1nncn21 here?
Answer: > 20 µM (inactive)

Question: O=c1c2c(n3nnnc3n1Cc1ccccc1)-c1ccccc1CC21CCCCC1 was tested. Which IC50 did it give?
Answer: > 20 µM (inactive)

Question: C=C(C)Cn1c(=O)c2c(n3cnnc13)-c1ccccc1CC21CCCC1 was tested. Which IC50 did it give?
Answer: > 20 µM (inactive)

Question: Which IC50 does the source give for Cc1ccc2c(c1)-c1c(c(=O)n(Cc3ccccc3)c3nnnn13)C1(CCCCC1)C2 here?
Answer: > 20 µM (inactive)

Question: With COc1ccc2c(c1)-c1c(c(=O)n(Cc3ccc(Cl)cc3)c3nnnn13)C1(CCCC1)C2 as the compound, how does the IC50 read?
Answer: > 20 µM (inactive)

Question: With COc1ccc2c(c1)-c1c(c(=O)n(Cc3ccc(Cl)cc3)c3nnnn13)C(C)(C)C2 as the compound, how does the IC50 read?
Answer: > 20 µM (inactive)

Question: Which IC50 does the source give for O=c1[nH]c(CN2CCCC2)nc2c1C1(CCCC1)Cc1ccccc1-2 here?
Answer: > 20 µM (inactive)

Question: With O=c1c2c(n3cnnc3n1Cc1ccccc1)-c1ccccc1CC21CCCCC1 as the compound, how does the IC50 read?
Answer: > 20 µM (inactive)

Question: How did the IC50 turn out when COc1ccc2c(c1)-c1c(c(=O)n(Cc3ccc(Cl)cc3)c3nncn13)C(C)(C)C2 was run?
Answer: > 20 µM (inactive)

Question: Which IC50 does the source give for O=c1[nH]c(CN2CCOCC2)nc2c1C1(CCCC1)Cc1ccccc1-2 here?
Answer: > 20 µM (inactive)

Question: With O=c1c2c(n3nnnc3n1-c1ccccc1)-c1ccccc1CC21CCCC1 as the compound, how does the IC50 read?
Answer: > 20 µM (inactive)

Question: Which IC50 does the source give for O=C1CCCC2=C1C(c1cc(Br)ccc1F)n1ncnc1N2 (stereo not drawn) here?
Answer: > 20 µM (inactive)

Question: For Cn1c(=O)c2c(n3cnnc13)-c1ccccc1CC21CCCC1, which IC50 is on record?
Answer: > 20 µM (inactive)

Question: With O=c1c2c(n3cnnc3n1C1CCCCC1)-c1ccccc1CC21CCCCC1 as the compound, how does the IC50 read?
Answer: > 20 µM (inactive)

Question: Cn1c(=S)[nH]c2c(c1=O)C1(CCCCC1)Cc1ccccc1-2 was tested. Which IC50 did it give?
Answer: > 20 µM (inactive)

Question: Which IC50 does the source give for COc1ccc2c(c1)-c1c(c(=O)n(Cc3ccc(Cl)cc3)c3nncn13)C1(CCCC1)C2 here?
Answer: > 20 µM (inactive)

Question: For O=c1c2c(nc3[nH]ncn13)-c1ccccc1CC21CCCCC1, which IC50 is on record?
Answer: > 20 µM (inactive)

Question: Which IC50 does the source give for COc1ccc2c(c1)-c1c(c(=O)n(Cc3ccccc3)c3nnnn13)C(C)(C)C2 here?
Answer: > 20 µM (inactive)

Question: For Cc1ccc2c(c1)-c1c(c(=O)n(Cc3ccccc3)c3nncn13)C(C)(C)C2, which IC50 is on record?
Answer: > 20 µM (inactive)

Question: O=c1c2c(nc3[nH]ncn13)-c1ccccc1CC21CCCC1 was tested. Which IC50 did it give?
Answer: > 20 µM (inactive)

Question: For CC1(C)Cc2ccccc2-c2c1c(=O)n(Cc1ccccc1)c1nnnn21, which IC50 is on record?
Answer: > 20 µM (inactive)

Question: How did the IC50 turn out when CC1(C)CC(n2c(=S)[nH]c3c(c2=O)C2(CCCC2)Cc2ccccc2-3)CCO1 (stereo not drawn) was run?
Answer: > 20 µM (inactive)

Question: Cc1ccc2c(c1)-c1c(c(=O)n(Cc3ccccc3)c3nncn13)C1(CCCCC1)C2 was tested. Which IC50 did it give?
Answer: > 20 µM (inactive)

Question: How did the IC50 turn out when O=C1CC(c2ccccc2F)c2c(n3ncnc3[nH]c2=O)N1 (stereo not drawn) was run?
Answer: > 20 µM (inactive)

Question: For CC1CC(=O)C2=C(C1)Nc1ncnn1C2c1cccnc1 (stereo not drawn), which IC50 is on record?
Answer: > 20 µM (inactive)

Question: Which IC50 does the source give for COc1ccc(Cn2c(=O)c3c(n4cnnc24)-c2cc(C)ccc2CC3(C)C)cc1 here?
Answer: > 20 µM (inactive)

Question: With O=C1CC(c2ccc(F)cc2)CC2=C1C(c1cccc(Cl)c1)n1ncnc1N2 (stereo not drawn) as the compound, how does the IC50 read?
Answer: > 20 µM (inactive)

Question: How did the IC50 turn out when COc1ccc2c(c1)-c1c(c(=O)n(Cc3ccccc3)c3nncn13)C1(CCCC1)C2 was run?
Answer: > 20 µM (inactive)

Question: O=c1c2c(n3nnnc3n1Cc1ccccc1)-c1ccccc1CC21CCCC1 was tested. Which IC50 did it give?
Answer: > 20 µM (inactive)

Question: O=c1c2cnc3ncnn3c2ccn1CCc1cnc[nH]1 was tested. Which IC50 did it give?
Answer: > 20 µM (inactive)

Question: How did the IC50 turn out when COc1ccc2c(c1)-c1c(c(=O)n(Cc3ccccc3)c3nnnn13)C1(CCCC1)C2 was run?
Answer: > 20 µM (inactive)

Question: Which IC50 does the source give for Cc1ccc2c(c1)-c1c(c(=O)n(Cc3ccc(Cl)cc3)c3nncn13)C1(CCCCC1)C2 here?
Answer: > 20 µM (inactive)

Question: For COc1ccc2c(c1)-c1c(c(=O)n(Cc3ccc(F)cc3)c3nnnn13)C(C)(C)C2, which IC50 is on record?
Answer: > 20 µM (inactive)

Question: O=c1c2c(n3nnnc3n1Cc1ccccc1)-c1cc(F)ccc1CC21CCCC1 was tested. Which IC50 did it give?
Answer: > 20 µM (inactive)

Question: For Cc1ccc2c(c1)-c1c(c(=O)n(Cc3ccccc3)c3nnnn13)C(C)(C)C2, which IC50 is on record?
Answer: > 20 µM (inactive)

Question: Which IC50 does the source give for O=c1c2c(n3nnnc3n1Cc1ccc(Cl)cc1)-c1ccccc1CC21CCCC1 here?
Answer: > 20 µM (inactive)

Question: With O=c1c2c(-c3ccccc3)n3ncnc3nc2ccn1-n1cnnc1 as the compound, how does the IC50 read?
Answer: > 20 µM (inactive)

Question: With COc1ccc2c(c1)-c1c(c(=O)n(Cc3ccccc3)c3nncn13)C(C)(C)C2 as the compound, how does the IC50 read?
Answer: > 20 µM (inactive)

Question: Which IC50 does the source give for O=c1c2c(-c3ccccc3)n3ncnc3nc2ccn1-c1ccccc1 here?
Answer: > 20 µM (inactive)
